# This is one part of a sample in which hits are shown more often than they occur.
# XBP1 UPR activ = adaptive UPR (XBP1) activation; CHO-XBP1 luciferase reporter, IRE1-XBP1 UPR activation, luminescence; percent of tunicamycin response, DMSO as zero; activation, % at 20 µM; 0.33% of 330,000 active;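 active = versus positive control, 20 µM dose yields 30% or more activation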
#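 Assay system: CHO-XBP1 luciferase reporter cells; Schedule: 6 h treatment, 37 °C; Detection: glow luminescence from Steady-Glo reagent; Benchmarks: high control tunicamycin 10 µg/mL final, low control DMSO vehicle only.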
# CHOP UPR activ = activators of apoptotic arm of unfolded protein response (CHOP); activation, % at 10 µM; 0.34% of 330,000 active; CHO-CHOP luciferase reporter, UPR activation, luminescence; percent of tunicamycin response over DMSO baseline;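 active = at 10 µM dose, activation of 40% or more, normalized to positive control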
#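 Dosing – one dose, 10 µM in 0.5% DMSO · System – CHO-CHOP cells, stable luciferase reporter of PERK-eIF2a-CHOP signalling · Input – 500 cells/well · Control set – tunicamycin 10 µg/mL final as positive, DMSO-only wells as negative · Timing – 6 h compound treatment, 37 °C · Measure – % activation vs tunicamycin · Technique – luminescence read with Steady-Glo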
# PvdQ acylase = P. aeruginosa PvdQ acylase inhibition; purified PvdQ acylase, fluorescence plate reader; inhibition, % at 10 µM; 0.063% of 340,000 active; AID 488965; in the data active = inhibition above about 30%, passing the limit was not always enough
# CHOP inhibitor = blocks CHOP induction under ER stress. CHO-K1 CHOP-promoter luciferase, tunicamycin-induced, 15-18 h. inhibition, % at 10 µM. 3.8% of 220,000 active. AID 2732;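 active = compounds that reduced the stress-induced luciferase reporter signal by more than about 70% of percent inhibition, limit read from the data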
# Hits are given with their value; i = inactive; nt = no result shown; ! = not active in a repeat.
SMILES,XBP1 UPR activ,CHOP UPR activ,PvdQ acylase,CHOP inhibitor
COc1ccccc1N(Cc1cc(=O)[nH]c2ccccc12)C(=O)C(C)C,i,i,i,nt
COCCN(CC(=O)Nc1cccc(C)c1C)C(=O)c1cc2c(s1)CCC2,i,i,i,nt
O=C1C=C(c2ccc(F)cc2OCc2ccccc2)C[C@@H](c2ccc(Cl)cc2)C1,i,i,i,nt
COc1ccc(/C=C/C(=O)Nc2cc(C(F)(F)F)ccc2Cl)cc1,i,i,i,74
CC(OC(=O)c1oc2ccccc2c1COc1ccccc1)C(=O)NC(N)=O (stereo not given),i,i,i,i
Cc1onc(-c2ccccc2Cl)c1C(=O)NCc1ccc(F)cc1,i,i,i,nt
CSc1nc(C)c2c(n1)N(c1cccc(C)c1)CC2,i,i,i,88
Nc1c2c(=O)[nH]c(O)cc2nn1-c1ccccc1,nt,nt,i,nt
O=C(NCC1CCCCN1)c1cc(OCC(F)(F)F)ccc1OCC(F)(F)F (stereo not given),i,i,i,74!
COc1ccc(N(C(=O)c2ccco2)C(C(=O)NC2CCCC2)c2ccc(OC)c(OC)c2)cc1 (stereo not given),i,i,i,nt
CC(C)(C)c1ccc(COC(=O)Nc2ccc(F)cc2)cc1,i,i,i,77
O=C(NCC1OCCc2ccccc21)c1ccc(NC(=O)c2ccc(Cl)cc2Cl)cc1 (stereo not given),i,i,i,98.4
N#C/C(=C\c1ccccn1)c1nc2ccccc2s1,i,i,i,i
NC(=O)CC(NC(=O)Cc1cccc2ccccc12)c1ccc(NC2CCCCCCC2)c([N+](=O)[O-])c1 (stereo not given),i,i,i,74.8
CN1C(=O)S/C(=C\c2ccc(-n3cncn3)cc2)C1=O,i,i,48,i
O=C(Nc1cc(Cl)ccc1Cl)C1CC(=O)N(c2ccc(Br)cc2)C1 (stereo not given),i,i,i,70.0
CCN(CC(O)Cn1c2ccccc2c2ccccc21)S(=O)(=O)c1ccc(F)cc1 (stereo not given),i,i,i,70.1
Cc1c([N+](=O)[O-])cc(N2C(=O)C=CC2=O)cc1[N+](=O)[O-],nt,nt,i,nt
CCOC(=O)c1ccc(N2Cc3ccccc3C2)cc1O,i,i,63,i
Cc1cc(C)cc(OCC(=O)OC/C(O)=C(\C#N)c2nc3ccccc3[nH]2)c1,i,i,i,79
Clc1cccc(Nc2ncnc3c2cnn3-c2ccccc2)c1,i,i,i,98.8
CCCCNC(=O)C(=O)N/N=C/c1cccc(Br)c1,i,i,i,70.6
c1ccc(N2CCN(c3ccccc3)C2c2cccnc2)cc1,i,i,i,i
CNc1cc(N2CCCC2)ccc1[N+](=O)[O-],i,i,i,i
CCCc1cc(=O)oc2cc(C)cc(OCC(=O)NC3CC3)c12,i,i,i,nt
SMILES,XBP1 UPR activ,CHOP UPR activ,PvdQ acylase,CHOP inhibitor
O=c1[nH]cnc2c1sc1nc3c(c(-c4ccc(Cl)cc4)c12)CCC3,i,i,i,85
Cc1ccc(C)c(CN2CCN(c3ncccn3)CC2)c1,i,i,i,nt
O=C(Nc1cccc(-c2nc3ccccc3o2)c1)c1ccc(N2C(=O)C3C4C=CC(C4)C3C2=O)cc1 (stereo not given),i,i,i,71
CCOc1ccccc1N=Nc1c(C)[nH]n(C(N)=S)c1=O,i,i,i,nt
CCOC(=O)NC(=S)Nc1ccc(C(C)(C)C)cc1,i,i,i,i
CC(=O)C1=C(C)NC(=O)CC1c1ccc(F)cc1 (stereo not given),i,i,i,i
O=C(NCc1ccco1)C1CCCN(S(=O)(=O)c2ccc(Cl)cc2)C1 (stereo not given),i,i,i,i
Cc1ccc2oc(-c3ccc(C)c(NC(=S)NC(=O)c4cccs4)c3)nc2c1,i,i,i,i
O=C(Cn1nnc(-c2ccccc2NC(=O)c2cccs2)n1)Nc1ccccc1,i,i,i,79.7
CCOC(=O)c1ccccc1NC(=O)COc1ccccc1,i,i,i,84.5
COc1ccc(C(C[N+](=O)[O-])c2c(-c3ccccc3)cc3ccccn23)cc1OC (stereo not given),i,i,i,80.8
COc1ccc(C(C[N+](=O)[O-])c2c(-c3ccccc3)cc3ccccn23)cc1 (stereo not given),i,i,i,i
C=CCOC(=O)C1=C[C@@H](c2ccc3c(c2)OCO3)C[C@@H](OCc2ccc(CO)cc2)O1,i,i,i,i
Cc1cc(Cl)ccc1OC(C)C(=O)Nc1ccccc1N1CCOCC1 (stereo not given),i,i,i,73.5
Cc1ccc([N+](=O)[O-])cc1S(=O)(=O)Nc1cccc(S(=O)(=O)Nc2ccccc2C(=O)O)c1,i,i,i,nt
O=C(c1cccc(NS(=O)(=O)c2cccc(F)c2)c1)N1CCCC1,i,i,i,nt

# Screening data (PubChem BioAssay)
